Laboratory results: ChEMBL document CHEMBL4038332, “Substituted N-Phenyl-5-(2-(phenylamino)thiazol-4-yl)isoxazole-3-carboxamides Are Valuable Antitubercular Candidates that Evade Innate Efflux Machinery” (J Med Chem, 2017)
Values after ≈ are worked out from the molar mass of the structure shown.

Experiments:
[1] = tested on: Mycobacterium tuberculosis; assay: Antimycobacterial activity against wild type Mycobacterium tuberculosis H37Rv incubated for 14 days by broth microdilution assay; format: functional; settings: 336 h
[2] = Half life in human liver microsomes at 1 uM by HPLC-MS/MS analysis; format: ADME, microsome
Method in brief: (§1)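 Compound at 1 µM incubated 60 min at 37 °C with pooled HLM (1 mg protein/mL) and an NADPH-regenerating system in 100 mM PBS pH 7.4, after 5 min preheating. Sampled at 0, 15, 30, 60 min, quenched with two volumes of acetonitrile, centrifuged, and supernatant analysed by HPLC-MS/MS. CLint = (0.693/t1/2) × (mL incubation/mg microsomes) × 45 mg/g liver × 20 g liver/kg.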

[3] = Intrinsic clearance in human liver microsomes at 1 uM by HPLC-MS/MS analysis; format: ADME, microsome; settings: read-out: CLH; method in brief: as §1
[4] = tested on: Escherichia coli; assay: Antibacterial activity against Escherichia coli ATCC 25922 after 24 hrs by spectrophotometric analysis; format: functional; settings: ATCC 25922, 24 h
Method in brief: (§2)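 Log-phase culture in Mueller Hinton broth at 37 °C with shaking for 3-4 h, pelleted, adjusted at 600 nm in 10 mM phosphate buffer pH 7. Final inoculum approx. 5 × 10^5 CFU/mL. Twofold serial dilutions, final 100 to 0.2 µg/mL. Aerobic incubation 24 h at 37 °C. MIC is the lowest concentration with no visible growth, also read by resazurin (no blue-to-pink change).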

[5] = Selectivity index, ratio of IC50 for human MDM cells to MIC90 for Mycobacterium tuberculosis H37Rv; format: toxicity; settings: read-out: Selectivity Index
[6] = tested on: Pseudomonas aeruginosa; assay: Antibacterial activity against Pseudomonas aeruginosa ATCC 27853 after 24 hrs by spectrophotometric analysis; format: functional; settings: ATCC 27853, 24 h; method in brief: as §2
[7] = tested on: Enterococcus faecium; assay: Antibacterial activity against Enterococcus faecium ATCC 35667 after 24 hrs by spectrophotometric analysis; format: functional; settings: ATCC 35667, 24 h; method in brief: as §2
[8] = tested on: Mycobacterium tuberculosis; assay: Antimycobacterial activity against nonreplicating Mycobacterium tuberculosis H37Rv ATCC 27924 incubated for 5 days under hypoxic condition followed by 2 days incubation under normal atmosphere by MTT dye based broth microdilution assay; format: functional
Method in brief: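 Mtb H37Rv ATCC27924 adapted to hypoxia: grown in 8 mL MB7H9, tubes tightly capped and sealed, standing at 37 °C for 8 weeks; methylene blue (final 1.5 µg/mL) monitored O2 depletion. Cells exposed to varying compound concentrations 5 days at 37 °C in anaerobic jar (indicator strip), then 2 days normal atmosphere recovery; MTT to final 2.5%, overnight at room temperature; MIC = lowest concentration with no colour change; triplicate.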

[9] = tested on: Mycobacterium tuberculosis; assay: Antimycobacterial activity against wild type Mycobacterium tuberculosis H37Rv incubated for 14 days in presence of Thioridazine by broth microdilution assay; format: functional; settings: 336 h
[10] = Cytotoxicity against human MDM cells assessed as reduction in cell viability after 3 days by AlamarBlue assay; format: cell-based; settings: 72 h
Method in brief: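 Macrophages came from healthy donors' PBMC (Ficoll gradient), differentiated 7 days in RPMI-1640/10% FCS with 20 ng/mL M-CSF at 37 °C, 5% CO2. 5 × 10^4 cells/well exposed to compounds for 3 days. Viability by AlamarBlue fluorescence (ex 540/35, em 590/20). IC50 taken as the highest concentration leaving 50% of cells viable relative to control.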

[11] = tested on: Candida albicans; assay: Antifungal activity against Candida albicans ATCC 11006 after 48 hrs by spectrophotometric analysis; format: functional; settings: ATCC 11006, 48 h
Method in brief: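 Broth microdilution in RPMI per CLSI M27-A3. Inoculum adjusted to 0.5 McFarland in phosphate buffer, diluted to about 10^3 CFU/mL final and used within 30 min. Compounds at final 100 to 0.2 µg/mL (twofold). Aerobic incubation 48 h at 37 °C. MIC is the lowest concentration without visible growth, also checked by resazurin colour change.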

[12] = tested on: Staphylococcus aureus; assay: Antibacterial activity against Staphylococcus aureus ATCC 25923 after 24 hrs by spectrophotometric analysis; format: functional; settings: ATCC 25923, 24 h; method in brief: as §2
[13] = tested on: Mycobacterium tuberculosis H37Rv; assay: Inhibition of efflux pump in wild type Mycobacterium tuberculosis H37Rv assessed as increase in accumulation of ethidium bromide by measuring relative final fluorescence index at 2.6 uM measured every second for 60 mins in absence of glucose by real time fluorimetric method
[14] = tested on: Mycobacterium tuberculosis; assay: Antimycobacterial activity against wild type Mycobacterium tuberculosis H37Rv incubated for 14 days in presence of Verapamil by broth microdilution assay; format: functional; settings: 336 h

COc1ccc(-c2cc(-c3csc(Nc4cc(Cl)cc(Cl)c4)n3)on2)cc1
MIC90 [1]: > 64 µg/mL

CCN(CC)C(=O)c1cc(-c2csc(Nc3cc(Cl)cc(Cl)c3)n2)n(C)n1
MIC90 [1]: > 64 µg/mL

Cc1ccc(Nc2nc(-c3cc(C(=O)N4CCCCC4)no3)cs2)cc1
MIC90 [1]: 16 to 32 µg/mL

Clc1cc(Cl)cc(Nc2nc(-c3ccncc3)cs2)c1
MIC90 [1]: > 64 µg/mL

CCN(CC)C(=O)c1cc(-c2csc(Nc3ccc(C)cc3)n2)on1
MIC90 [1]: 16 to 32 µg/mL

Cc1ccc(Nc2nc(-c3cc(C(=O)O)no3)cs2)cc1
half-life at 1 µM [2]: 14.3 min | CLint scaled at 1 µM [3]: 43.7 mL/min/kg | MIC90 [1]: > 64 µg/mL

Cc1ccc(Nc2nc(-c3cc(C(=O)Nc4ccccc4)no3)cs2)cc1
half-life at 1 µM [2]: 35.1 min | MIC90 [4]: 100 µg/mL (≈ 266 µM) | selectivity ratio [5]: > 500 | MIC90 [6]: 100 µg/mL (≈ 266 µM) | MIC90 [7]: 100 µg/mL (≈ 266 µM) | MIC90 [8]: 1 µg/mL (≈ 2.66 µM) | MIC90 [9]: 2 µg/mL | IC50 [10]: 186 µM | CLint scaled at 1 µM [3]: 17.8 mL/min/kg | MIC90 [11]: > 100 µg/mL | MIC90 [12]: > 100 µg/mL | MIC90 [1]: 0.33 to 0.66 µM | Activity index [13]: 0.22 | MIC90 [14]: 2 µg/mL

CCOC(=O)c1cc(-c2csc(Nc3cc(Cl)cc(Cl)c3)n2)n(C)n1
MIC90 [1]: > 64 µg/mL

CCOC(=O)c1cc(-c2csc(Nc3ccc(C)cc3)n2)n(C)n1
MIC90 [1]: 16 to 32 µg/mL

CC(=O)c1nc(Nc2ccc(C)cc2)sc1C
MIC90 [1]: > 64 µg/mL

Cc1ccc(Nc2nc(-c3ccncc3)cs2)cc1
MIC90 [1]: > 64 µg/mL

Cc1ccc(Nc2nc(-c3cc(-c4nccs4)no3)cs2)cc1
MIC90 [1]: > 64 µg/mL

Cn1nc(C(=O)O)cc1-c1csc(Nc2cc(Cl)cc(Cl)c2)n1
MIC90 [1]: > 64 µg/mL

Cc1ccc(Nc2nc(-c3nc(N)sc3C)cs2)cc1
MIC90 [1]: 16 to 32 µg/mL

O=C(NC12CC3CC(CC(C3)C1)C2)c1cc(-c2csc(Nc3cc(Cl)cc(Cl)c3)n2)on1
MIC90 [1]: > 64 µg/mL

Cc1ccc(Nc2nc(-c3cc(C(N)=O)no3)cs2)cc1
MIC90 [1]: > 64 µg/mL

O=C(Nc1ccccc1)c1cc(-c2csc(Nc3cc(Cl)cc(Cl)c3)n2)on1
selectivity ratio [5]: > 500

CC(=O)c1nc(Nc2cc(Cl)cc(Cl)c2)sc1C
MIC90 [1]: > 64 µg/mL

COc1ccc(-c2cc(-c3csc(Nc4ccc(C)cc4)n3)on2)cc1
MIC90 [1]: 4 to 8 µg/mL

CCOC(=O)c1cc(-c2csc(Nc3ccc(C)cc3)n2)on1
half-life at 1 µM [2]: < 1 min | CLint scaled at 1 µM [3]: > 400 mL/min/kg | MIC90 [1]: 1.5 to 3 µM

O=C(O)c1cc(-c2csc(Nc3cc(Cl)cc(Cl)c3)n2)on1
MIC90 [1]: > 64 µg/mL

COc1ccc(-c2csc(Nc3ccc(C)cc3)n2)cc1
MIC90 [1]: 3.8 µg/mL

Cc1ccc(Nc2nc(-c3cc(CO)no3)cs2)cc1
MIC90 [1]: 16 to 32 µg/mL

c1cc(Nc2nc(-c3ccncc3)cs2)ccn1
MIC90 [1]: > 64 µg/mL

Cc1sc(Nc2cc(Cl)cc(Cl)c2)nc1-c1csc(Nc2cc(Cl)cc(Cl)c2)n1
MIC90 [1]: > 64 µg/mL

Cc1sc(N)nc1-c1csc(Nc2cc(Cl)cc(Cl)c2)n1
MIC90 [1]: 8 to 16 µg/mL

Cc1ccc(Nc2nc(-c3cc(C(=O)Nc4ccccn4)no3)cs2)cc1
half-life at 1 µM [2]: 16.1 min | MIC90 [4]: 100 µg/mL (≈ 265 µM) | MIC90 [6]: 100 µg/mL (≈ 265 µM) | MIC90 [7]: 100 µg/mL (≈ 265 µM) | MIC90 [8]: 1 µg/mL (≈ 2.65 µM) | MIC90 [9]: 1 µg/mL | IC50 [10]: 140 µM | CLint scaled at 1 µM [3]: 38.8 mL/min/kg | MIC90 [11]: 100 µg/mL (≈ 265 µM) | MIC90 [12]: 100 µg/mL (≈ 265 µM) | MIC90 [1]: 0.16 to 0.32 µM | Activity index [13]: 0.17 | MIC90 [14]: 2 µg/mL

NNC(=O)c1ccncc1 [ISONIAZID]
MIC90 [1]: 0.22 to 0.44 µM

Cc1ccc(Nc2nc(-c3nc(Nc4ccc(C)cc4)sc3C)cs2)cc1
MIC90 [1]: 4 to 8 µg/mL

CNC(=O)c1cc(-c2csc(Nc3ccc(C)cc3)n2)on1
MIC90 [1]: > 64 µg/mL

Cc1ccc(Nc2nc(-c3cc(C(=O)NC45CC6CC(CC(C6)C4)C5)no3)cs2)cc1
MIC90 [1]: > 64 µg/mL

CCOC(=O)c1cc(-c2csc(Nc3cc(Cl)cc(Cl)c3)n2)on1
half-life at 1 µM [2]: 3.3 min | CLint scaled at 1 µM [3]: 189 mL/min/kg | MIC90 [1]: 4 to 8 µg/mL

Clc1cc(Cl)cc(Nc2nc(-c3c[nH]nn3)cs2)c1
MIC90 [1]: > 64 µg/mL

CCN(CC)C(=O)c1cc(-c2csc(Nc3ccc(C)cc3)n2)n(C)n1
MIC90 [1]: > 64 µg/mL

Cc1ccc(Nc2nc(-c3cc(C(=O)O)nn3C)cs2)cc1
MIC90 [1]: > 64 µg/mL
